Source: ChEMBL document CHEMBL1135409, “Structure-activity relationships of a novel class of endothelin-A receptor antagonists and discovery of potent and selective receptor antagonist, 2-(benzo[1,3]dioxol-5-yl)-6-isopropyloxy-4-(4-methoxyphenyl)-2H-chromene-3-carboxylic acid (S-1255). 1. Study on structure-activity relationships and …” (J Med Chem, 2002)

Assays:
[1] = biological target: T1, Endothelin receptor type B (Sus scrofa, UniProt P35463); experiment: Binding affinity to endothelin B receptor measured by inhibition of [125I]ET-3 binding recombinant pig ET-B receptor expressed in COS-7 cells; type: cell-based
T1 sequence (P35463 whole entry): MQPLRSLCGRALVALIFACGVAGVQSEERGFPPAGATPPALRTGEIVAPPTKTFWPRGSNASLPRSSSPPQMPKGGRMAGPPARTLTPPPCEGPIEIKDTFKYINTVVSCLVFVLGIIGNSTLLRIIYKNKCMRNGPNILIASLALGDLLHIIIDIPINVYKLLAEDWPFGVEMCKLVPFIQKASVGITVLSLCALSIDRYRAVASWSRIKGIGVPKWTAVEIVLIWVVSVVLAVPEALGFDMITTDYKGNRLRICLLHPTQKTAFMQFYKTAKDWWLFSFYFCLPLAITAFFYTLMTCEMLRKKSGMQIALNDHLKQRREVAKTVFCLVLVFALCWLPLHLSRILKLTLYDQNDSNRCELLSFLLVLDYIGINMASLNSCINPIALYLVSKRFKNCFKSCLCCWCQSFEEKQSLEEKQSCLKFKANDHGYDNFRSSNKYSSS
Summary of the method: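 COS cells transfected with porcine ETB cDNA, in Hank's solution with 20 mM HEPES and protease inhibitors. Stopped by filtration on GF/C filters presoaked in 1% polyethylenimine, washed with 50 mM Tris-HCl pH 7.4, then counted. Nonspecific binding taken with 0.1 μM ET-3.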

[2] = biological target: T2, Endothelin-1 receptor (Rattus norvegicus, UniProt P26684); experiment: Binding affinity for endothelin A receptor by inhibition of [125I]ET1 binding in rat aorta smooth muscle cells; type: tissue-based
T2 sequence (P26684 whole entry): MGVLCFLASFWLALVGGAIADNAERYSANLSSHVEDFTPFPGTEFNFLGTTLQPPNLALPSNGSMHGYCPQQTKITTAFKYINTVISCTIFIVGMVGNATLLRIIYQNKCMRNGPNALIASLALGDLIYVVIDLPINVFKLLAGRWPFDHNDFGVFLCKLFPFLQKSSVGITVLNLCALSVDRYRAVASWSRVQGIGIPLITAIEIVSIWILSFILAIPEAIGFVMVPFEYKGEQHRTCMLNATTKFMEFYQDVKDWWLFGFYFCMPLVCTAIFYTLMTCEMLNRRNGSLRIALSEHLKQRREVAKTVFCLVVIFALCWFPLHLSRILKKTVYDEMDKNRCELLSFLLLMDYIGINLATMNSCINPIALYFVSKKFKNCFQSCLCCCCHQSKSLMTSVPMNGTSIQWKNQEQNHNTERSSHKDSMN

[3] = Ratio of inhibitory concentrations at ET-B receptor relative to that of ET-A receptor

IC50 [1] | IC50 [2] | Ratio [3] | Structure (SMILES)
72 nM | 220 nM | – | CCCOc1ccc2c(c1)C(c1ccc3c(c1)OCO3)=C(C(=O)O)C(c1ccc(OC)cc1)O2 (configuration not stated)
– | – | 840 | CCCCC1=C(C(=O)O)C(c2ccc3c(c2)OCO3)Oc2ccc(OC(C)C)cc21 (configuration not stated)
2300 nM | 970 nM | 2.4 | CCCOc1ccc2c(c1)OC(c1ccc3c(c1)OCO3)C(C(=O)O)=C2c1ccc(OC)cc1 (configuration not stated)
400 nM | 810 nM | – | CCCCOc1ccc2c(c1)C(c1ccc3c(c1)OCO3)=C(C(=O)O)C(c1ccc(OC)c(OC)c1)O2 (configuration not stated)
2100 nM | 83 nM | – | CC(C)c1ccc(C2=C(C(=O)O)C(c3ccc4c(c3)OCO4)Oc3ccccc32)cc1 (configuration not stated)
600 nM | 6.3 nM | – | CC(C)Oc1ccc2c(c1)C(c1ccc(OCc3ccccc3)cc1)=C(C(=O)O)C(c1ccc3c(c1)OCO3)O2 (configuration not stated)
2300 nM | 250 nM | 9.2 | CCCCOC1=C(C(=O)O)C(c2ccc3c(c2)OCO3)Oc2ccc(OC)cc21 (configuration not stated)
43 nM | – | – | CCCCOc1ccc2c(c1)C(c1ccc3c(c1)OCO3)=C(C(=O)O)C(c1ccc(OC)cc1)O2 (configuration not stated)
160 nM | 350 nM | – | CCCCOc1ccc2c(c1)C(c1ccc3c(c1)OCO3)=C(C(=O)O)C(c1cccc(OC)c1)O2 (configuration not stated)
2800 nM | – | – | CCCCOC1=C(C(=O)O)C(c2ccc3c(c2)OCO3)Oc2cc(OCCC)ccc21 (configuration not stated)
– | > 10000 nM | – | CCCCC1=C(C(=O)OC)C(c2ccc3c(c2)OCO3)Oc2ccc(OC(C)C)cc21 (configuration not stated)
790 nM | 62 nM | 13 | COc1ccc(C2=C(C(=O)O)C(c3ccc4c(c3)OCO4)Oc3ccc(OCc4ccccc4)cc32)cc1 (configuration not stated)
3600 nM | 5200 nM | – | CCCCOc1ccc(C2Oc3ccc(OCCCC)cc3C(c3ccc4c(c3)OCO4)=C2C(=O)O)cc1 (configuration not stated)
470 nM | 1.6 nM | – | COc1cccc(C2=C(C(=O)O)C(c3ccc4c(c3)OCO4)Oc3ccc(OC(C)C)cc32)c1 (configuration not stated)
6900 nM | 530 nM | – | Cc1ccc(C2=C(C(=O)O)C(c3ccc4c(c3)OCO4)Oc3ccccc32)cc1 (configuration not stated)
410 nM | 4.7 nM | – | CCCCCCCOC1=C(C(=O)O)C(c2ccc3c(c2)OCO3)Oc2ccc(OC(C)C)cc21 (configuration not stated)
6000 nM | – | – | CCCCOC1=C(C(=O)O)C(c2ccc3c(c2)OCO3)Oc2cccc(OCCC)c21 (configuration not stated)
2800 nM | 700 nM | – | COc1cccc(C2=C(C(=O)O)C(c3ccc4c(c3)OCO4)Oc3ccccc32)c1 (configuration not stated)
7200 nM | 12 nM | – | CC(C)Oc1ccc2c(c1)C(Cl)=C(C(=O)O)C(c1ccc3c(c1)OCO3)O2 (configuration not stated)

IC50 [1] | IC50 [2] | Ratio [3] | Structure (SMILES)
– | 0.33 nM | – | C=CCCCOC1=C(C(=O)O)C(c2ccc3c(c2)OCO3)Oc2ccc(OC(C)C)cc21 (configuration not stated)
– | 0.51 nM | – | COc1ccc(C2=C(C(=O)O)C(c3ccc4c(c3)OCO4)Oc3ccc(OC(C)C)cc32)cc1 (configuration not stated)
750 nM | 4.9 nM | – | CC(C)Oc1ccc2c(c1)C(c1ccc(C(C)C)cc1)=C(C(=O)O)C(c1ccc3c(c1)OCO3)O2 (configuration not stated)
– | 18 nM | – | CCCCC1=C(c2nnn[nH]2)C(c2ccc3c(c2)OCO3)Oc2ccc(OC(C)C)cc21 (configuration not stated)
2800 nM | 2.2 nM | – | CCOC1=C(C(=O)O)C(c2ccc3c(c2)OCO3)Oc2ccc(OC(C)C)cc21 (configuration not stated)
5800 nM | 800 nM | – | O=C(O)C1=C(c2ccc(Cl)cc2)c2ccccc2OC1c1ccc2c(c1)OCO2 (configuration not stated)
2200 nM | 4800 nM | – | CCCCOc1ccc2c(c1)C(c1ccc3c(c1)OCO3)=C(C(=O)O)C(c1ccc(OC3CCCC3)cc1)O2 (configuration not stated)
– | 630 nM | – | COc1ccc(C2=C(C(N)=O)C(c3ccc4c(c3)OCO4)Oc3ccc(OC(C)C)cc32)cc1 (configuration not stated)
– | 48 nM | – | CCCCC1=C(C(=O)NS(C)(=O)=O)C(c2ccc3c(c2)OCO3)Oc2ccc(OC(C)C)cc21 (configuration not stated)
15000 nM | 290 nM | – | CCOC1=C(C(=O)O)C(c2ccc3c(c2)OCO3)Oc2ccccc21 (configuration not stated)
4800 nM | 4.1 nM | – | CC(C)Oc1ccc2c(c1)C(c1ccc(O)cc1)=C(C(=O)O)C(c1ccc3c(c1)OCO3)O2 (configuration not stated)
3500 nM | 3 nM | – | COc1ccccc1C1=C(C(=O)O)C(c2ccc3c(c2)OCO3)Oc2ccc(OC(C)C)cc21 (configuration not stated)
4000 nM | – | – | COc1ccc(C2=C(C(=O)O)C(c3ccc4c(c3)OCO4)Oc3c(OC)cccc32)cc1 (configuration not stated)
– | 3 nM | – | CC(C)Oc1ccc2c(c1)C(c1ccccc1)=C(C(=O)O)C(c1ccc3c(c1)OCO3)O2 (configuration not stated)
> 100000 nM | 67000 nM | – | O=C(O)C1=Cc2ccccc2OC1c1ccc2c(c1)OCO2 (configuration not stated)
170 nM | 3.2 nM | – | CC(C)Oc1ccc2c(c1)C(c1ccc3c(c1)OCO3)=C(C(=O)O)C(c1ccc3c(c1)OCO3)O2 (configuration not stated)
760 nM | 130 nM | – | CCCCOc1ccc2c(c1)C(c1ccc3c(c1)OCO3)=C(C(=O)O)C(c1ccccc1OC)O2 (configuration not stated)
1600 nM | 160 nM | – | CCCCOc1ccc2c(c1)C(c1ccc3c(c1)OCO3)=C(C(=O)O)C(c1cc(OC)ccc1OC)O2 (configuration not stated)
7600 nM | 130 nM | – | CCCCCCCCCCOC1=C(C(=O)O)C(c2ccc3c(c2)OCO3)Oc2ccc(OC(C)C)cc21 (configuration not stated)

IC50 [1] | IC50 [2] | Ratio [3] | Structure (SMILES)
> 100000 nM | – | > 60 | CC(C)Oc1ccc2c(c1)C=C(C(=O)O)[C@H](c1ccc3c(c1)OCO3)O2
– | 1.8 nM | – | COc1ccc(C2=C(C(=O)NS(C)(=O)=O)C(c3ccc4c(c3)OCO4)Oc3ccc(OC(C)C)cc32)cc1 (configuration not stated)
710 nM | 350 nM | – | O=C(O)C1=C(c2ccc3c(c2)OCO3)c2ccccc2OC1c1ccc2c(c1)OCO2 (configuration not stated)
80 nM | 43 nM | – | CCCOc1ccc2c(c1)C(c1ccc3c(c1)OCO3)=C(C(=O)O)C(c1ccc3c(c1)OCO3)O2 (configuration not stated)
2700 nM | – | – | CC(C)Oc1ccc2c(c1)C(c1ccc3c(c1)OCO3)=C(C(=O)O)C(c1ccc(C(C)C)cc1)O2 (configuration not stated)
200 nM | 3 nM | – | COc1ccc(CCOC2=C(C(=O)O)C(c3ccc4c(c3)OCO4)Oc3ccc(OC(C)C)cc32)cc1 (configuration not stated)
– | 410 nM | – | CCCCC1=C(C(N)=O)C(c2ccc3c(c2)OCO3)Oc2ccc(OC(C)C)cc21 (configuration not stated)
10000 nM | 160 nM | – | CCCOC1=C(C(=O)O)C(c2ccc3c(c2)OCO3)Oc2ccccc21 (configuration not stated)
31000 nM | 2200 nM | – | COc1ccccc1C1=C(C(=O)O)C(c2ccc3c(c2)OCO3)Oc2ccccc21 (configuration not stated)
> 100000 nM | 780 nM | – | O=C(O)C1=C(c2ccccc2)c2ccccc2OC1c1ccc2c(c1)OCO2 (configuration not stated)
– | 0.32 nM | – | COc1ccc(CC2=C(C(=O)O)C(c3ccc4c(c3)OCO4)Oc3ccc(OC(C)C)cc32)cc1 (configuration not stated)
5800 nM | 6.8 nM | – | CC(C)Oc1ccc2c(c1)C(OCCCC#N)=C(C(=O)O)C(c1ccc3c(c1)OCO3)O2 (configuration not stated)
3400 nM | 1.3 nM | – | COc1ccc([C@@H]2c3cc(OC(C)C)ccc3O[C@H](c3ccc4c(c3)OCO4)[C@H]2C(=O)O)cc1
– | > 10000 nM | – | COC(=O)C1=C(c2ccc(OC)cc2)c2cc(OC(C)C)ccc2OC1c1ccc2c(c1)OCO2 (configuration not stated)
35 nM | 18 nM | – | CCCCOc1ccc2c(c1)C(c1ccc3c(c1)OCO3)=C(C(=O)O)C(c1ccc(OC)cc1OC)O2 (configuration not stated)
– | 8 nM | – | CC(C)Oc1ccc2c(c1)C(c1ccc(F)cc1)=C(C(=O)O)C(c1ccc3c(c1)OCO3)O2 (configuration not stated)
1100 nM | 29 nM | – | CCCCCOC1=C(C(=O)O)C(c2ccc3c(c2)OCO3)Oc2ccccc21 (configuration not stated)
– | – | 1900 | CCCCOC1=C(C(=O)O)C(c2ccc3c(c2)OCO3)Oc2ccc(OC(C)C)cc21 (configuration not stated)
– | 77 nM | – | CCCC[C@@H]1c2cc(OC(C)C)ccc2O[C@H](c2ccc3c(c2)OCO3)[C@H]1C(=O)O
